Measured values: ChEMBL document CHEMBL5252539, “In vitro biological evaluation of new antimycobacterial salicylanilide-tuftsin conjugates” (Eur J Med Chem, 2017)
In brackets after ≈: the same amount, converted by molar mass. Activity calls are given as the source filed them. The calls are words filed in the database; no cut-off is given here. *1 amine or outer side, *2 acyl side, *3 side chain or, on linkers, in order; H or OH if unused. Where a SMILES comes first, the peptide text is derived from it. [ ]: non-standard residue; d: D form. The star is where a group is joined. X4 = O=C(Nc1ccc(C(F)(F)F)cc1)c1cc(/C=N\OCC(=O)*)ccc1O; X2 = C/C(=N\OCC(=O)*)c1ccc(NC(=O)c2cc(Br)ccc2O)cc1; X1 = C/C(=N\OCC(=O)[*:2])c1ccc(N[*:1])cc1; Benzoyl(5-Br-2-OH) = O=C(c1cc(Br)ccc1O)*; Butyryl = CCCC(=O)*

Tests used:
[1] = Selectivity index, ratio of IC50 for cytostatic activity against human MONO-MAC-6 cells to MIC for antimycobacterial activity against Mycobacterium tuberculosis H37Rv ATCC 27294; format: toxicity, cell-based; conditions: read-out: Selectivity Index
Procedure, shortened: (§1)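 MTT assay on MonoMac6 or HepG2 cells after 24 h exposure, top concentration 200 µM. SI = IC50 (µM)/MIC (µM) against H37Rv from the 4-week Sula medium assay.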

[2] = Stability in rat liver lysosomal homogenate assessed as drug degradation at 50 uM and measured upto 24 hrs by HPLC-MS analysis; format: ADME, subcellular, Lysosome; conditions: tissue homogenate
Procedure, shortened: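 Conjugates incubated in rat liver lysosomal homogenate. Reaction mixtures sampled at 5 min, 1 h, 2 h, 4 h, 8 h and 24 h and analysed by HPLC-MS (chromatograms and mass spectra) to identify intact conjugate, fragments and cleavage sites.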

[3] = system: Mycobacteroides abscessus; assay: Antimycobacterial activity against Mycobacterium abscessus ATCC 19977 assessed as reduction in bacterial growth after 7 days by serial dilution method; format: functional; conditions: ATCC 19977, 168 h, time 7 day
Procedure, shortened: (§2)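 MIC determined in Sula semisynthetic medium, pH 6.5, 1 week incubation. Growth inhibition confirmed by plating on Löwenstein-Jensen solid medium and counting CFU. Bacteria inoculated without drug served as growth control.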

[4] = Selectivity index, ratio of IC50 for cytostatic activity against human HepG2 cells to MIC for antimycobacterial activity against Mycobacterium tuberculosis H37Rv ATCC 27294; format: toxicity, cell-based; conditions: read-out: Selectivity Index; procedure, shortened: as §1
[5] = system: Mycobacterium tuberculosis; assay: […] antimycobacterial activity against Mycobacterium tuberculosis H37Rv ATCC 27294 infected in human MONO-MAC-6 cells assessed as reduction in colony forming unit at 125 uM for 6 days by colony counting based analysis; format: functional, organism-based; conditions: time 6.0 day
Procedure, shortened: (§3)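 MonoMac6 monolayers infected with H37Rv, then treated with compound at 125 or 250 µM for 3 days. Treatment repeated with fresh compound solution for another 3 days. Intracellular bacteria quantified as CFU against untreated infected cells.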

[6] = system: Mycobacterium tuberculosis; assay: Antimycobacterial activity against Mycobacterium tuberculosis H37Rv ATCC 27294 assessed as reduction in bacterial growth after 28 days by serial dilution method; format: functional; conditions: H37Rv ATCC 27294, 672 h, time 28 day
Procedure, shortened: (§4)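 Broth MIC in Sula semisynthetic medium, pH 6.5; 4-week incubation, with 21-day values […] where indicated. Drug-free inoculated bacteria served as growth control. MIC also expressed as drug content (µg/mL) = MIC (µM) × average SAL molar mass × number of SAL per conjugate / 1000.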

[7] = system: HepG2; assay: Cytostatic activity against human HepG2 cells assessed as reduction in cell viability incubated for 24 hrs by MTT assay; format: functional, cell-based; conditions: HepG2, 24 h
Procedure, shortened: (§5)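 MTT viability assay after 24 h exposure of MonoMac6 human monocytic cells or HepG2 human hepatocellular carcinoma cells. Top concentration 200 μM. IC50 taken from dose-response curves as the concentration reducing viability to 50% of maximal.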

[8] = system: Mycobacterium tuberculosis; assay: Antimycobacterial activity against Mycobacterium tuberculosis H37Rv ATCC 27294 assessed as reduction in colony forming unit after 28 days by serial dilution method; format: functional, organism-based; conditions: time 28.0 day
Procedure, shortened: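 After the 4-week MIC incubation in Sula semisynthetic medium (pH 6.5), growth inhibition confirmed by plating on Löwenstein-Jensen solid medium and counting colony forming units.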

[9] = system: Mycobacterium tuberculosis; assay: […] antimycobacterial activity against Mycobacterium tuberculosis H37Rv ATCC 27294 infected in human MONO-MAC-6 cells assessed as reduction in colony forming unit at 250 uM for 6 days by colony counting based analysis; format: functional, organism-based; conditions: time 6.0 day; procedure, shortened: as §3
[10] = system: MONO-MAC-6; assay: Cytostatic activity against human MONO-MAC-6 cells assessed as reduction in cell viability incubated for 24 hrs by MTT assay; format: functional, cell-based; conditions: MONO-MAC-6, 24 h; procedure, shortened: as §5
[11] = system: Mycobacteroides abscessus; assay: Antimycobacterial activity against Mycobacterium abscessus ATCC 19977 assessed as reduction in colony forming unit after 7 days by serial dilution method; format: functional, organism-based; conditions: time 7.0 day; procedure, shortened: as §2
[12] = Retention time of the compound by RP-HPLC analysis; format: physicochemical
Procedure, shortened: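 Analytical RP-HPLC on a C18 column (5 μm, 100 Å, 4.6 × 150 mm). Eluent A 0.1% TFA in water, eluent B 0.1% TFA in acetonitrile-water 80:20. Gradient 0% B for 5 min, to 60% B at 15 min, to 100% B at 25 min. Flow 1 mL/min, detection at 220 nm.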

[13] = system: Mycobacterium tuberculosis; assay: Antimycobacterial activity against Mycobacterium tuberculosis H37Rv ATCC 27294 assessed as reduction in bacterial growth after 21 days by serial dilution method; format: functional; conditions: H37Rv ATCC 27294, 504 h, time 21 day; procedure, shortened: as §4

| Compound | selectivity ratio [1] | Stability [2] | MIC [3] | selectivity ratio [4] | Activity [5] | MIC [6] | IC50 [7] | Activity [8] | Activity [9] | IC50 [10] | Activity [11] | Retention_time [12] | MIC [13] |
| --- | --- | --- | --- | --- | --- | --- | --- | --- | --- | --- | --- | --- | --- |
| C/C(=N\OCC(=O)N[C@H](C(=O)N[C@@H](CCCCN)C(=O)N1CCC[C@H]1C(=O)N[C@@H](CCCNC(=N)N)C(=O)O)[C@@H](C)O)c1ccc(NC(=O)c2cc(Br)ccc2O)cc1 ({Benzoyl(5-Br-2-OH)}-[X1]TKPR-OH) | > 4.4 | Unstable | 225 µM (≈ 200 µg/mL) | > 4.4 | Active | 45 µM (≈ 40 µg/mL) | > 200 µM | Active | Active | > 200 µM | Active | – | – |
| C/C(=N\OCC(=O)N[C@H](C(=O)N[C@@H](CCCCN)C(=O)N1CCC[C@H]1C(=O)N1CCC[C@H]1C(=O)N[C@@H](CCCNC(=N)N)C(=O)O)[C@@H](C)O)c1ccc(NC(=O)c2cc(Br)ccc2O)cc1 | > 9.9 | Unstable | – | > 9.9 | – | – | > 200 µM | – | – | > 200 µM | – | – | – |
| C/C(=N\OCC(=O)N[C@H](C(=O)N[C@@H](CCCCN)C(=O)N1CCC[C@H]1C(=O)N[C@@H](CCCCN)C(=O)NCC(=O)N[C@H](C(=O)N[C@@H](CCCCN)C(=O)N1CCC[C@H]1C(=O)N[C@@H](CCCCN)C(=O)NCC(N)=O)[C@@H](C)O)[C@@H](C)O)c1ccc(NC(=O)c2cc(Br)ccc2O)cc1 ({Benzoyl(5-Br-2-OH)}-[X1]TKPKGTKPKG-NH2) | > 1.1 | Unstable | 56 µM (≈ 80.1 µg/mL) | > 1.1 | Active | 175 µM (≈ 250 µg/mL) | > 200 µM | Active | Active | > 200 µM | Active | 14.9 min | – |
| CCCC(=O)NCCCC[C@H](NC(=O)[C@@H]1CCCN1C(=O)[C@H](CCCCN)NC(=O)[C@@H](NC(=O)CO/N=C(\C)c1ccc(NC(=O)c2cc(Br)ccc2O)cc1)[C@@H](C)O)C(=O)NCC(=O)N[C@H](C(=O)N[C@@H](CCCCN)C(=O)N1CCC[C@H]1C(=O)N[C@@H](CCCCN)C(=O)NCC(=O)N[C@H](C(=O)N[C@@H](CCCCN)C(=O)N1CCC[C@H]1C(=O)N[C@@H](CCCCN)C(=O)NCC(=O)N[C@H](C(=O)N[C@@H](CCCCN)C(=O)N1CCC[C@H]1C(=O)N[C@@H](CCCCN)C(=O)NCC(N)=O)[C@@H](C)O)[C@@H](C)O)[C@@H](C)O ({Benzoyl(5-Br-2-OH)}-[X1]TKPK(Butyryl)GTKPKGTKPKGTKPKG-NH2) | > 3.2 | – | 79.3 µM (≈ 200 µg/mL) | 1.3 | Active | 63.4 µM (≈ 160 µg/mL) | 81.6 µM | Active | Active | > 200 µM | Active | 14.7 min | – |
| C/C(=N\OCC(=O)N[C@H](C(=O)O)[C@@H](C)O)c1ccc(NC(=O)c2cc(Br)ccc2O)cc1 | > 0.5 | – | – | > 0.5 | Active | – | > 200 µM | Active | Active | > 200 µM | Active | – | 394 µM (≈ 200 µg/mL) |
| C/C(=N\OCC(=O)N[C@H](C(=O)N[C@@H](CCCCN)C(=O)N1CCC[C@H]1C(=O)N[C@@H](CCCCN)C(=O)NCC(=O)O)[C@@H](C)O)c1ccc(NC(=O)c2cc(Br)ccc2O)cc1 ({Benzoyl(5-Br-2-OH)}-[X1]TKPKG-OH) | > 3.1 | Unstable | 218 µM (≈ 200 µg/mL) | 2.9 | Active | 65.3 µM (≈ 60 µg/mL) | 191 µM | Active | Active | > 200 µM | Active | – | – |
| C/C(=N\OCC(=O)NCC(=O)N[C@@H](Cc1ccccc1)C(=O)N[C@@H](CC(C)C)C(=O)NCC(=O)N[C@H](C(=O)N[C@@H](CCCCN)C(=O)N1CCC[C@H]1C(=O)N[C@@H](CCCCN)C(=O)NCC(N)=O)[C@@H](C)O)c1ccc(NC(=O)c2cc(Br)ccc2O)cc1 ({Benzoyl(5-Br-2-OH)}-[X1]GFLGTKPKG-NH2) | > 6.5 | Unstable | 155 µM (≈ 200 µg/mL) | 5.3 | Active | 31 µM (≈ 40.1 µg/mL) | 163 µM | Active | Active | > 200 µM | Active | – | – |
| C/C(=N\OCC(=O)NCC(=O)O)c1ccc(NC(=O)c2cc(Br)ccc2O)cc1 | > 0.9 | – | – | > 0.9 | Active | – | > 200 µM | Active | Active | > 200 µM | Active | – | 215 µM (≈ 100 µg/mL) |
| C/C(=N\OCC(=O)NCCCC[C@H](NC(=O)[C@@H]1CCCN1C(=O)[C@H](CCCCN)NC(=O)[C@@H](NC(=O)CNC(=O)[C@H](CCCCNC(=O)CO/N=C(\C)c1ccc(NC(=O)c2cc(Br)ccc2O)cc1)NC(=O)[C@@H]1CCCN1C(=O)[C@H](CCCCN)NC(=O)[C@@H](NC(=O)[C@H](CCCNC(=N)N)NC(=O)[C@@H]1CCCN1C(=O)[C@H](CCCCN)NC(=O)[C@@H](N)[C@@H](C)O)[C@@H](C)O)[C@@H](C)O)C(=O)NCC(=O)O)c1ccc(NC(=O)c2cc(Br)ccc2O)cc1 (H-TKPRTKPK(X2)GTKPK(X2)G-OH) | 2.9 | – | 86.9 µM (≈ 200 µg/mL) | 2.7 | Active | 34.8 µM (≈ 80.1 µg/mL) | 95.2 µM | Active | Active | 101 µM | Active | – | – |
| C[C@@H](O)[C@H](NC(=O)CNC(=O)[C@H](CCCCN)NC(=O)[C@@H]1CCCN1C(=O)[C@H](CCCCN)NC(=O)[C@@H](NC(=O)CNC(=O)[C@H](CCCCN)NC(=O)[C@@H]1CCCN1C(=O)[C@H](CCCCN)NC(=O)[C@@H](NC(=O)CNC(=O)[C@H](CCCCN)NC(=O)[C@@H]1CCCN1C(=O)[C@H](CCCCN)NC(=O)[C@@H](NC(=O)CO/N=C\c1ccc(O)c(C(=O)Nc2ccc(C(F)(F)F)cc2)c1)[C@@H](C)O)[C@@H](C)O)[C@@H](C)O)C(=O)N[C@@H](CCCCN)C(=O)N1CCC[C@H]1C(=O)N[C@@H](CCCCN)C(=O)NCC(N)=O (X4-TKPKGTKPKGTKPKGTKPKG-NH2) | > 2.4 | – | 41.2 µM (≈ 100 µg/mL) | > 2.4 | Active | – | > 200 µM | Active | Active | > 200 µM | Active | – | 82.4 µM (≈ 200 µg/mL) |
| C/C(=N\OCC(=O)NCCCC[C@H](NC(=O)[C@@H]1CCCN1C(=O)[C@H](CCCCN)NC(=O)[C@@H](NC(=O)CO/N=C(\C)c1ccc(NC(=O)c2cc(Br)ccc2O)cc1)[C@@H](C)O)C(=O)NCC(=O)N[C@H](C(=O)N[C@@H](CCCCN)C(=O)N1CCC[C@H]1C(=O)N[C@@H](CCCCN)C(=O)NCC(=O)N[C@H](C(=O)N[C@@H](CCCCN)C(=O)N1CCC[C@H]1C(=O)N[C@@H](CCCCN)C(=O)NCC(=O)N[C@H](C(=O)N[C@@H](CCCCN)C(=O)N1CCC[C@H]1C(=O)N[C@@H](CCCCN)C(=O)NCC(N)=O)[C@@H](C)O)[C@@H](C)O)[C@@H](C)O)c1ccc(NC(=O)c2cc(Br)ccc2O)cc1 ({Benzoyl(5-Br-2-OH)}-[X1]TKPK(X2)GTKPKGTKPKGTKPKG-NH2) | 0.9 | Unstable | 70.4 µM (≈ 200 µg/mL) | 1.9 | inactive | 42.2 µM (≈ 120 µg/mL) | 79.7 µM | Active | Active | 39.1 µM | Active | 16.3 min | – |
